# Experiments:
# Format in all cases: functional
# Staphylococcus aureus [1] = assay: Antimicrobial activity against methicillin-resistant Staphylococcus aureus isolate 17a after 24 hrs by agar plate dilution method
# Procedure, shortened: (§1)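 Clinical MRSA isolates from axilla/nasal swabs, identified by mannitol salt agar, Gram stain and coagulase test. Agar plate dilution with compound series 0.03–128 µg/mL. Inoculum suspended in water to McFarland 0.5. Incubation 24 h at 37 °C. MIC read as the lowest level without white growth spots. Dilution series quality-controlled with S. aureus NCTC 6571.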
# Staphylococcus aureus [2] = assay: Antimicrobial activity against methicillin-resistant Staphylococcus aureus isolate 25a after 24 hrs by agar plate dilution method in presence of oxacillin (1:1)
# Procedure, shortened: (§2)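 Test compound and oxacillin mixed 1:1, each at 32 µg/mL in the mixture, then serially diluted into agar plates. Clinical MRSA isolates at McFarland 0.5 in water were spotted onto the plates and incubated 24 h at 37 °C. Growth was read as white spots. NCTC 6571 S. aureus served as the dilution-series control.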
# Staphylococcus aureus [3] = assay: Antimicrobial activity against methicillin-resistant Staphylococcus aureus isolate 27a after 24 hrs by agar plate dilution method in presence of oxacillin (1:1); procedure, shortened: as §2
# Staphylococcus aureus [4] = assay: Antimicrobial activity against methicillin-resistant Staphylococcus aureus isolate 16a after 24 hrs by agar plate dilution method; procedure, shortened: as §1
# Staphylococcus aureus [5] = assay: Antimicrobial activity against methicillin-resistant Staphylococcus aureus isolate 26a after 24 hrs by agar plate dilution method in presence of oxacillin (1:1); procedure, shortened: as §2
# Staphylococcus aureus [6] = assay: Antimicrobial activity against methicillin-resistant Staphylococcus aureus isolate 18a after 24 hrs by agar plate dilution method; procedure, shortened: as §1
# Staphylococcus aureus [7] = assay: Antimicrobial activity against methicillin-resistant Staphylococcus aureus isolate 24a after 24 hrs by agar plate dilution method in presence of oxacillin (1:1); procedure, shortened: as §2
# Staphylococcus aureus [8] = assay: Antimicrobial activity against methicillin-resistant Staphylococcus aureus isolate 26a after 24 hrs by agar plate dilution method; procedure, shortened: as §1
# Staphylococcus aureus [9] = assay: Antimicrobial activity against methicillin-resistant Staphylococcus aureus isolate 13a after 24 hrs by agar plate dilution method; procedure, shortened: as §1
# Staphylococcus aureus [10] = assay: Antimicrobial activity against methicillin-resistant Staphylococcus aureus isolate 27a after 24 hrs by agar plate dilution method; procedure, shortened: as §1
# Staphylococcus aureus [11] = assay: Antimicrobial activity against methicillin-resistant Staphylococcus aureus isolate 14a after 24 hrs by agar plate dilution method; procedure, shortened: as §1
# Staphylococcus aureus [12] = assay: Antimicrobial activity against methicillin-resistant Staphylococcus aureus isolate 15a after 24 hrs by agar plate dilution method in presence of oxacillin (1:1); procedure, shortened: as §2
# Staphylococcus aureus [13] = assay: Bactericidal activity against methicillin-resistant Staphylococcus aureus isolate 1a assessed as reduction in colony counts at 32 ug/ml after 4 hrs by pour plate method in presence of oxacillin (1:1) (reference value: 6.14 +/- 0.456 log10CFU/ml)
# Staphylococcus aureus [14] = assay: Antimicrobial activity against methicillin-resistant Staphylococcus aureus isolate 19a after 24 hrs by agar plate dilution method in presence of oxacillin (1:1); procedure, shortened: as §2
# Staphylococcus aureus [15] = assay: Antimicrobial activity against methicillin-resistant Staphylococcus aureus isolate 28a after 24 hrs by agar plate dilution method; procedure, shortened: as §1
# Staphylococcus aureus [16] = assay: Antimicrobial activity against methicillin-resistant Staphylococcus aureus isolate 30a after 24 hrs by agar plate dilution method in presence of oxacillin (1:1); procedure, shortened: as §2
# Staphylococcus aureus [17] = assay: Antimicrobial activity against methicillin-resistant Staphylococcus aureus isolate 6a after 24 hrs by agar plate dilution method in presence of oxacillin (1:1)
# Procedure, shortened: (§3)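 Clinical MRSA isolates, from axilla/nasal swabs and identified by mannitol salt agar, Gram stain and coagulase test. […] Inoculum adjusted to McFarland 0.5 in water. Plates incubated 24 h at 37 °C and scored for growth spots. Dilution series quality-controlled with S. aureus NCTC 6571. Combination lines used a 1:1 mixture with oxacillin.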
# Staphylococcus aureus [18] = assay: Antimicrobial activity against methicillin-resistant Staphylococcus aureus isolate 16a after 24 hrs by agar plate dilution method in presence of oxacillin (1:1); procedure, shortened: as §2
# Staphylococcus aureus [19] = assay: Bactericidal activity against methicillin-resistant Staphylococcus aureus isolate 1a assessed as reduction in colony counts at 32 ug/ml after 16 hrs by pour plate method in presence of oxacillin (1:1) (reference value: 12.50 +/- 0.291 log10CFU/ml)
# Staphylococcus aureus [20] = assay: Antimicrobial activity against methicillin-resistant Staphylococcus aureus isolate 5a after 24 hrs by agar plate dilution method; procedure, shortened: as §3
# Staphylococcus aureus [21] = assay: Bactericidal activity against methicillin-resistant Staphylococcus aureus isolate 1a assessed as reduction in colony counts at 32 ug/ml after 24 hrs by pour plate method in presence of oxacillin (1:1) (reference value: 12.64 +/- 0.224 log10CFU/ml)
# Staphylococcus aureus [22] = assay: Antimicrobial activity against methicillin-resistant Staphylococcus aureus isolate 5a after 24 hrs by agar plate dilution method in presence of oxacillin (1:1); procedure, shortened: as §3
# Staphylococcus aureus [23] = assay: Antimicrobial activity against methicillin-resistant Staphylococcus aureus isolate 10a after 24 hrs by agar plate dilution method in presence of oxacillin (1:1); procedure, shortened: as §2
# Staphylococcus aureus [24] = assay: Antimicrobial activity against methicillin-resistant Staphylococcus aureus isolate 29a after 24 hrs by agar plate dilution method; procedure, shortened: as §1
# Staphylococcus aureus [25] = assay: Bactericidal activity against methicillin-resistant Staphylococcus aureus isolate 1a assessed as reduction in colony counts at 32 ug/ml after 4 hrs by pour plate method (reference value: 6.14 +/- 0.456 log10CFU/ml)
# Staphylococcus aureus [26] = assay: Antimicrobial activity against methicillin-resistant Staphylococcus aureus isolate 4a after 24 hrs by agar plate dilution method in presence of oxacillin (1:1); procedure, shortened: as §2
# Staphylococcus aureus [27] = assay: Antimicrobial activity against methicillin-resistant Staphylococcus aureus isolate 1a after 24 hrs by agar plate dilution method; procedure, shortened: as §1
# Staphylococcus aureus [28] = assay: Antimicrobial activity against methicillin-resistant Staphylococcus aureus isolate 17a after 24 hrs by agar plate dilution method in presence of oxacillin (1:1); procedure, shortened: as §2
# Staphylococcus aureus [29] = assay: Antimicrobial activity against methicillin-resistant Staphylococcus aureus isolate 19a after 24 hrs by agar plate dilution method; procedure, shortened: as §1
# Staphylococcus aureus [30] = assay: Antimicrobial activity against methicillin-resistant Staphylococcus aureus isolate 6a after 24 hrs by agar plate dilution method; procedure, shortened: as §3
# Staphylococcus aureus [31] = assay: Antimicrobial activity against methicillin-resistant Staphylococcus aureus isolate 12a after 24 hrs by agar plate dilution method; procedure, shortened: as §1
# Staphylococcus aureus [32] = assay: Antimicrobial activity against methicillin-resistant Staphylococcus aureus isolate 11a after 24 hrs by agar plate dilution method; procedure, shortened: as §1
# Staphylococcus aureus [33] = assay: Antimicrobial activity against methicillin-resistant Staphylococcus aureus isolate 10a after 24 hrs by agar plate dilution method; procedure, shortened: as §1
# Staphylococcus aureus [34] = assay: Antimicrobial activity against methicillin-resistant Staphylococcus aureus isolate 7a after 24 hrs by agar plate dilution method; procedure, shortened: as §3
# Staphylococcus aureus [35] = assay: Antimicrobial activity against methicillin-resistant Staphylococcus aureus isolate 15a after 24 hrs by agar plate dilution method; procedure, shortened: as §1
# Staphylococcus aureus [36] = assay: Antimicrobial activity against methicillin-resistant Staphylococcus aureus isolate 22a after 24 hrs by agar plate dilution method; procedure, shortened: as §1
structure (smiles),measurement,setting,value
Cc1ncc([N+](=O)[O-])n1CCn1cc(COc2c(Cl)cccc2Cl)nn1,MIC,Staphylococcus aureus [1],32 µg/mL
same,MIC,Staphylococcus aureus [2],4 µg/mL
same,MIC,Staphylococcus aureus [3],4 µg/mL
same,MIC,Staphylococcus aureus [4],32 µg/mL
same,MIC,Staphylococcus aureus [5],4 µg/mL
same,MIC,Staphylococcus aureus [6],32 µg/mL
same,MIC,Staphylococcus aureus [7],4 µg/mL
same,MIC,Staphylococcus aureus [8],64 µg/mL
same,MIC,Staphylococcus aureus [9],64 µg/mL
same,MIC,Staphylococcus aureus [10],64 µg/mL
same,MIC,Staphylococcus aureus [11],> 128 µg/mL
same,MIC,Staphylococcus aureus [12],4 µg/mL
same,Activity,Staphylococcus aureus [13],5.5 log10CFU/ml
same,MIC,Staphylococcus aureus [14],2 µg/mL
same,MIC,Staphylococcus aureus [15],128 µg/mL
same,MIC,Staphylococcus aureus [16],8 µg/mL
same,MIC,Staphylococcus aureus [17],1 µg/mL
same,MIC,Staphylococcus aureus [18],2 µg/mL
same,Activity,Staphylococcus aureus [19],4.52 log10CFU/ml
same,MIC,Staphylococcus aureus [20],4 µg/mL
same,Activity,Staphylococcus aureus [21],5.6 log10CFU/ml
same,MIC,Staphylococcus aureus [22],1 µg/mL
same,MIC,Staphylococcus aureus [23],2 µg/mL
same,MIC,Staphylococcus aureus [24],128 µg/mL
same,Activity,Staphylococcus aureus [25],5.65 log10CFU/ml
same,MIC,Staphylococcus aureus [26],2 µg/mL
same,MIC,Staphylococcus aureus [27],4 µg/mL
same,MIC,Staphylococcus aureus [28],1 µg/mL
same,MIC,Staphylococcus aureus [29],32 µg/mL
same,MIC,Staphylococcus aureus [30],4 µg/mL
same,MIC,Staphylococcus aureus [31],32 µg/mL
same,MIC,Staphylococcus aureus [32],16 µg/mL
same,MIC,Staphylococcus aureus [33],> 128 µg/mL
same,MIC,Staphylococcus aureus [34],4 µg/mL
same,MIC,Staphylococcus aureus [35],> 128 µg/mL
same,MIC,Staphylococcus aureus [36],> 128 µg/mL
